Series [1] deals with BALB/3T3. Nature of the series: Antiproliferative activity against mouse BALB/3T3 cells after 72 hrs by SRB assay. The note with it: BALB/3T3, 72 h. Type of series: cell-based. The method, boiled down: (§1)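 Adherent cells plated at 1 × 10^4 per well 24 h before treatment, then exposed 72 h to compounds diluted from 20 mg/mL DMSO stock (0.01–1000 µg/mL). Fixed in cold 50% TCA at 4°C for 1 h, stained with 0.4% sulforhodamine B, bound dye extracted with 10 mM Tris, OD at 540 nm. Triplicates, 3–5 experiments; IC50 per experiment, mean ± SD.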
A general note: Sulforhodamine B stains cellular protein and so reports cell mass.

Series [2] has as its system MCF7. Nature of the series: Antiproliferative activity against human MCF7 cells at 290 uM after 72 hrs by SRB assay. In kind it is functional. The method, boiled down: (§2)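 SRB test of adherent cells after 72 h exposure at the highest concentration, 100 µg/ml (290 µM). Cells plated at 1 × 10^4 per well 24 h before treatment; TCA fixation, 0.4% SRB staining, OD 540 nm. Result expressed as % inhibition of proliferation.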

A short description of series [3]: Antiproliferative activity against HLMEC after 72 hrs by SRB assay. More on the design: species or system Homo sapiens. Put shortly:
as §1

The test system of series [4] is HL60/MX2. The experiment in a line: Antiproliferative activity against human HL60/MX2 cells at 290 uM after 72 hrs by MTT assay. Type of series: functional, cell-based. Put shortly: (§3)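 MTT read-out in leukemia cells exposed 72 h to the highest concentration, 100 µg/ml (290 µM), expressed as % proliferation inhibition. Cells seeded at 1 × 10^4 per well 24 h beforehand; MTT for 4 h, DMF/SDS lysis, 570 nm.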

Series [5] concerns HL-60. The experiment in a line: Antiproliferative activity against human HL60 cells at 290 uM after 72 hrs by MTT assay. In kind it is functional, cell-based. Put shortly:
as §3

Series [6] concerns MCF10. The experiment in a line: (§4) Antiproliferative activity against human MCF10 cells at 290 uM after 72 hrs by SRB assay. Type of series: cell-based. The note with it: mcf10, 72 h, 290 µM. Put shortly:
as §2

The nature of series [7]: Antiproliferative activity against HLMEC at 290 uM after 72 hrs by SRB assay. The note with it: human. Put shortly: as §2
Series [8] has as its system BALB/3T3. Nature of the series: (§5) Antiproliferative activity against mouse BALB/3T3 cells at 290 uM after 72 hrs by SRB assay. Type of series: cell-based. The note with it: balb/3t3, 72 h, 290 µM. The method, boiled down:
as §2

A short description of series [9]: as §4. The following applies: MCF10 cells, read-out: GI. In kind it is cell-based. Put shortly:
as §2

A further series relates to LoVo. Nature of the series: Antiproliferative activity against human LoVo cells at 290 uM. The note with it: read-out: GI. In kind it is functional.
Series [10] relates to MCF7. The experiment in a line: Antiproliferative activity against human MCF7 cells after 72 hrs by SRB assay. Type of series: functional, cell-based. The following applies: MCF7, 72 h. The method, boiled down: as §1
Series [11] in a line: as §5. In kind it is cell-based. The following applies: BALB/3T3 cells, read-out: GI. The method, boiled down: as §2
Another series relates to A549. The experiment in a line: Antiproliferative activity against human A549 cells at 290 uM. In kind it is functional. The following applies: read-out: GI.
A short description of series [12]: Antiproliferative activity against human LoVo/DX cells at 290 uM. The following applies: read-out: GI. In kind it is functional.
The test system of series [13] is MCF10. Nature of the series: Antiproliferative activity against human MCF10 cells after 72 hrs by SRB assay. In kind it is cell-based. The note with it: MCF10, 72 h. Put shortly:
as §1

For series [14], the system named is HL60/MX2. Nature of the series: Antiproliferative activity against human HL60/MX2 cells after 72 hrs by MTT assay. The note with it: HL60/MX2, 72 h. In kind it is functional, cell-based. Put shortly:
(§6)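 Leukemia cells seeded at 1 × 10^4 per well 24 h before adding compounds (0.01–1000 µg/mL from DMSO stock), exposed 72 h. MTT (5 mg/mL stock) added for 4 h, then DMF/SDS lysis mixture; absorbance at 570 nm read after 24 h. Triplicates per experiment, 3–5 repeats; IC50 calculated per experiment, reported as mean ± SD.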
(Tetrazolium dyes change colour on reduction, which living cells bring about.)

The subject of series [15] is HL-60. The experiment in a line: Antiproliferative activity against human HL60 cells after 72 hrs by MTT assay. The note with it: HL-60, 72 h. In kind it is functional, cell-based. The method, boiled down:
as §6

Each structure is given as a SMILES string. Activity calls are given as the source filed them. No cut-off for these calls is given here.

`CCOC(=O)C(Cc1cc(OCc2ccccc2)cc(OCc2ccccc2)c1)(NC=O)C(=O)OCC`: the IC50 (as a rule, the concentration that inhibits the measured activity by half) is 68.6 µM in the series on BALB/3T3 [1] and 46.5 µM in series [3]. In addition, the “growth inhibition (GI)” value in the series with MCF7 [2], in the series on HL60/MX2 [4] and with HL-60 [5] was “inactive” throughout.
For `O=C(O)C1Cc2cc(O)c(I)cc2C=N1` (stereo not given), the Activity result (in the series with MCF10 [6]; in series [7]; in the series with BALB/3T3 [8]) was “Non-Toxic” in each case. Besides, the “growth inhibition (GI)” value in the series with MCF7 [2], in the series with HL60/MX2 [4] and with HL-60 [5] was “inactive” throughout.
Consider `O=C(O)C1Cc2cc(O)c(Br)c(O)c2C=N1` (stereo not given), for which the Activity entry (in the series on MCF10 [6]; in series [7]; with BALB/3T3 [8]) was “Non-Toxic” each time. Besides, the “growth inhibition (GI)” value in the series on MCF7 [2], in the series on HL60/MX2 [4] and in the series with HL-60 [5] was “inactive” in each case.
With `CC(C)C[C@H](NC(=O)[C@@H](O)[C@H](N)Cc1ccccc1)C(=O)O` [UBENIMEX], the values for the inhibition at 72 h, 290 µM in series [9] and in [11] were 26.9% and 37.7%, respectively. For the same compound, the inhibition of growth at 290 µM in the series on MCF7 [2] (MCF7, 72 h, read-out: GI) amounted to 63.8%; in the series on LoVo it was 54.8%; with A549 it was 48%; in series [12], 26.9%. This compound also displayed an IC50 in the series with MCF7 [10] of 150 µM.
In the case of `O=C(O)C1CCc2cc(O)c(O)cc2C=N1` (stereo not given), the IC50 is 1590 µM in series [3], 1700 µM in the series with MCF7 [10] and 3330 µM in the series on MCF10 [13]. Moreover, in the series with BALB/3T3 [8], the Activity entry is on record as “Non-Toxic”. The “growth inhibition (GI)” value with HL60/MX2 [4] and in the series with HL-60 [5] was “inactive” throughout.
Regarding `O=C(O)C1Cc2cc(O)c(O)cc2C=N1` (stereo not given), the IC50 in the series with BALB/3T3 [1] stood at 1830 µM; in series [3], 1550 µM; in the series with MCF7 [10], 1240 µM. Also, the “growth inhibition (GI)” value in the series on HL60/MX2 [4] and with HL-60 [5] was “inactive” in each case.
For `COc1cc2c(cc1OC)CCC(C(=O)OCc1ccccc1)(C(=O)OCc1ccccc1)N=C2`, the IC50 turned out to be 929 µM in the series with BALB/3T3 [1], 657 µM in series [3] and 734 µM in the series with MCF7 [10]. Moreover, in the series with HL-60 [5], the “growth inhibition (GI)” value is “inactive”.
As for `O=C(O)C1Cc2cc(O)c(O)c(I)c2C=N1` (stereo not given), the results for the IC50 (in series [3]; in the series on MCF7 [10]; in the series with MCF10 [13]) were 307 µM, 342 µM and 897 µM, respectively. Also, the Activity entry with BALB/3T3 [8] was “Non-Toxic”. Further, the “growth inhibition (GI)” value with HL60/MX2 [4] and in the series with HL-60 [5] was “inactive” throughout.
In the case of `O=C(O)C1Cc2c(O)c(O)cc(Br)c2C=N1` (stereo not given), the IC50 with BALB/3T3 [1] is 1260 µM; in the series with HL60/MX2 [14], 247 µM; in [3], 562 µM; in the series with MCF7 [10] it was 660 µM; in the series on HL-60 [15], 104 µM; in the series with MCF10 [13], 1440 µM.
Regarding `O=C(O)C1Cc2cc(O)c(O)c(O)c2C=N1` (stereo not given), the concentration for half-maximal inhibition (IC50) was found to be 235 µM in the series with BALB/3T3 [1]; 149 µM with HL60/MX2 [14]; 150 µM in [3]; 84.7 µM in the series on MCF7 [10]; 124 µM with HL-60 [15]; 249 µM with MCF10 [13].
Take `C[C@@]1(C(=O)O)Cc2cc(O)c(O)cc2C2C(Cl)C(=O)N21` (stereo not given in full): the IC50 in the series with BALB/3T3 [1] was found to be 1960 µM; in series [3], 1140 µM; with MCF7 [10] it was 1200 µM; in the series with MCF10 [13], 1960 µM. Also, the “growth inhibition (GI)” value in the series with HL60/MX2 [4] and with HL-60 [5] was “inactive” in each case.
Regarding `O=C(O)C1Cc2cc(O)c(O)c(Br)c2C=N1` (stereo not given), the IC50 in the series on BALB/3T3 [1] is 183 µM; in series [3], 126 µM; in the series with MCF7 [10], 224 µM; with HL-60 [15], 156 µM; in the series with MCF10 [13] it was 904 µM. The “growth inhibition (GI)” value in the series with HL60/MX2 [4] is “inactive”.
As for `O=C(O)C1Cc2cc(O)cc(O)c2C=N1` (stereo not given), the Activity entry (in the series on MCF10 [6]; in series [7]; in the series on BALB/3T3 [8]) was “Non-Toxic” in each case. The “growth inhibition (GI)” value with MCF7 [2], in the series with HL60/MX2 [4] and in the series with HL-60 [5] was “inactive” in each case.

These data come from ChEMBL document CHEMBL4428115, “Molecular docking studies, biological and toxicity evaluation of dihydroisoquinoline derivatives as potential anticancer agents” (Bioorg Med Chem, 2016).
